Screening data deposited in PubChem BioAssay by several laboratories.
Runt-SMMHC FRET: blocks binding of human RUNX1 Runt domain to CBFb-SMMHC; Q01196+Q13951; 0.74% of 220,000 active; inhibition, % at 20 µM; Cerulean-Runt/Venus-CBFb-SMMHC FRET ratio 530/480, 1 h; AID 1434;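 active = mean inhibition across duplicate retests at 20 µM reaching about 50%, limit read from the data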;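 note: 0% = DMSO wells and 100% = wells with excess untagged CBFb-SMMHC; inhibitors lower the FRET ratio by blocking Runt binding to CBFb-SMMHC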
Runt-CBFb FRET: blocks binding of human RUNX1 Runt domain to CBFb; inhibition, % at 20 µM; Q01196+Q13951; Cerulean-Runt/Venus-CBFb FRET ratio 530/480, 1 h; 0.46% of 220,000 active;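 active = inhibition over about 50% at 20 µM in the single-dose screen, limit read from the data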;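 note: 0% = DMSO wells and 100% = excess unlabeled CBFb competitor control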
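Assay system: Cerulean-Runt domain / Medium: Tris 50 mM pH 7.5, KCl, K2SO4, 0.01% BSA / Timing: protein complex preformed 1 h, compound exposure 1 h, room temperature, dark / Measured by: FRET, excitation 422 nm, emission at 530 and 480 nm / Evaluation: loss of energy transfer signal / Control set: 5 µM unlabeled CBFb as full-inhibition high control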
MEX-5 binding: C. elegans MEX-5 TCR-2 RNA binding activity. AID 1832. Q9XUB2. 0.38% of 300,000 active. MEX-5/FITC-TCR2 RNA binding, fluorescence polarization; stronger effect = lower value. activity score (negative = inhibition of binding), % at 10 µM;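 active = inhibition past about -25% in most replicates, and total fluorescence under double the plate's negative control median, limit read from the data; inconclusive = replicates evenly split on the limit, or fluorescence at least double controls; inactive = too little inhibition in most replicates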;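 note: 0% = DMSO and -100% = 5 µM competing unlabeled TCR2 RNA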
RanGTP-Impb inh: inhibitors of RanGTP-importin-beta interaction, primary screen, biochemical, FRET, CFP-Ran, YFP-importin-beta, homogeneous | cell-free CFP-Ran/YFP-importin-beta FRET ratio | inhibition, % (concentration not given with the values) | 1.1% of 300,000 active | AID 2216;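 active = more than half of the replicate wells show a fall in the fluorescence ratio signal beyond about 16%, limit read from the data, passing the limit was not always enough; inconclusive = exactly half of the replicate wells pass the set limit; inactive = fewer than half of replicates pass the limit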;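 note: 0% = DMSO wells and 100% = Ran loaded with GDP instead of GTP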
KLK7 zymogen act: activates the human kallikrein-7 zymogen | purified proKLK7, EDANS-DABCYL substrate fluorescence; 100% is mature enzyme control, 0% vehicle | activation, % at 7 µM | 0.9% of 370,000 active | P49862;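 active = activation above the mean of all tested compounds plus 3 SD, computed per campaign excluding outliers beyond control limits, cut at about 13% in these data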
Target sequence (P49862 whole entry, looked up): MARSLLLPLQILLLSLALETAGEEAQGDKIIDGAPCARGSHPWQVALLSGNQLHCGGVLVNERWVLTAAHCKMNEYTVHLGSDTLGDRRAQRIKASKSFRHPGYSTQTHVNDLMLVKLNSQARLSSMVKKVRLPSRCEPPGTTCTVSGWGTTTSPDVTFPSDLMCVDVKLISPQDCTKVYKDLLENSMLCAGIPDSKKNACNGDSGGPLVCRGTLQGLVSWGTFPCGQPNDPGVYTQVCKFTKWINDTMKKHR
proKLK7 act conf: proKLK7 activation, confirmation; purified proKLK7, EDANS-DABCYL substrate fluorescence; scaled: vehicle 0, mature enzyme 100; shares compounds with KLK7 zymogen act; activation, % at 7 µM; 68% of 3,200 active; AID 686949;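 active = activation, as change over the incubation, above the mean of all tested compounds plus 3 SD, cut at about 13% in these data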
EDANS interfere: optically interferes with EDANS-DABCYL signal, flagging KLK7 hits. shares compounds with KLK7 zymogen act. EDANS-DABCYL substrate fluorescence interference, no enzyme, 4 h; solvent 0%, active enzyme control 100%. activation, % at 7 µM. 80% of 3,200 active. AID 686952;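 active = activation above the all-compound mean plus 3 SD, ignoring values outside control-based bounds, cut at about 4.8% in these data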;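 note: value is the 4 h activation minus the activation read at time zero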
Starred values were filed as active, the others as inactive; ? = inconclusive; nt = no result given. The list is not random: actives were taken first. Their share in the collection is about 2.1%.

SMILES	Runt-SMMHC FRET	Runt-CBFb FRET	MEX-5 binding	RanGTP-Impb inh	KLK7 zymogen act	proKLK7 act conf	EDANS interfere
Cc1c(C)c2c(OCC(=O)N[C@@H](C)C(=O)O)cc3c(c2oc1=O)CCC(C)(C)O3	nt	nt	1.5	1.1	30.7*	72.0*	68.6*
CC1(C)CC(=O)c2cc(OCC(=O)NCCN3CCCc4ccccc43)ccc2O1	-12.5	0.6	0.6	2.6	17.9*	43.4*	39.3*
Cc1coc2c(C)c3oc(=O)c(CCC(=O)N[C@@H](C)C(=O)N[C@@H](Cc4ccccc4)C(=O)O)c(C)c3cc12	nt	nt	-0.4	2.6	22.6*	41.0*	36.5*
COc1ccc(-c2c(C)oc3c(CN4CCOCC4)c(O)ccc3c2=O)cc1	1.4	1.8	-2.1	4.7	67.0*	23.5*	31.5*
CC(=O)C1(C(=O)NC2CCCC2)CC(c2ccccn2)=NO1 (centres undefined)	nt	nt	nt	nt	-0.6	nt	nt
CCOC(=O)c1cc2c(=O)n3cccc(C)c3nc2n(Cc2ccco2)c1=NC(=O)c1ccccc1	nt	92.7*	-12.5	105.7*	24.3*	36.6*	36.1*
O=C(O)Cc1c(C(=O)O)nnn1-c1ccc(Cl)cc1Cl	-1.5	0.3	-0.5	-2.7	0.5	nt	nt
Cc1ccc2c(c1)C1CS(=O)(=O)N(CCc3ccccc3)C(=O)N1C2 (centres undefined)	nt	nt	nt	nt	0.8	nt	nt
COCCCn1c(=S)[nH]c2ccc(N3CCOCC3)cc2c1=O	-31.1	2.7	0.9	6.2	58.3*	30.2*	48.5*
O=C(CN1C(=O)NC2(CCCCC2)C1=O)Oc1ccc2ccc(=O)oc2c1	nt	nt	nt	nt	127.0*	62.0*	65.4*
O=C(NNc1ccccn1)C(=O)NNS(=O)(=O)c1ccc(Cl)cc1	4.0	0.8	-10.0	?	0.5	nt	nt
COc1ccc(OC)c(S(=O)(=O)N2CCC(C(=O)NCc3cccs3)CC2)c1	nt	nt	nt	nt	0.0	nt	nt
O=c1[nH]c2ccc(Cl)cc2c(-c2ccccc2)c1N1CCN(CCO)CC1	-1.1	-1.4	1.1	6.4	29.4*	-9.0	-4.7
O=C(Oc1ccc2c(=O)c(Oc3ccc4ccccc4c3)coc2c1)c1ccco1	1.1	-2.6	-2.2	4.7	-4.3	nt	nt
CCOC(=O)CSc1nnc(-c2cc(OC)c(OC)c(OC)c2)o1	-1.0	-0.3	1.8	2.7	0.2	nt	nt
CCCCN(C)Cc1c(O)ccc2c(=O)c(-c3ccccc3OC)coc12	nt	nt	-0.5	2.3	55.9*	65.9*	74.2*
Cn1c(=O)c2cc(NC(=O)OCCF)ccc2n1Cc1cccc(C(F)(F)F)c1	nt	nt	nt	nt	13.3*	9.0	5.7*
COc1cc2c(cc1OC)C(C1C(=O)CC(C)(C)CC1=O)N(C(=O)CCl)CC2 (centres undefined)	5.7	2.5	0.9	1.7	124.2*	12.4	15.2*
CCCN1C(=O)c2ccccc2NC1c1ccc(O)c(OCC)c1 (centres undefined)	nt	nt	2.3	-6.0	14.1*	10.4	6.7*
CN(CCc1ccccc1)C(=O)c1ccc2c(c1)ncn2C1CCCCC1	nt	nt	nt	nt	-0.2	nt	nt
COc1cccc(Oc2coc3c(CN4CCOCC4)c(O)ccc3c2=O)c1	3.9	-2.2	0.8	1.2	180.9*	63.9*	61.3*
CCCN1C(=O)c2ccccc2NC1c1ccc(Cl)cc1 (centres undefined)	nt	nt	1.4	-1.1	15.6*	6.2	7.0*
O=C(Nc1cccc(C(=O)N2CCOCC2)c1)C1CCCCC1	nt	nt	nt	nt	0.2	nt	nt
CCCS(=O)(=O)NC(=O)C1(C)CCN(C(=O)c2cc(C(C)(C)C)nn2C)C1 (centres undefined)	nt	nt	nt	nt	0.1	nt	nt
CC1CCN(S(=O)(=O)c2cccc(C(=O)NC3CCS(=O)(=O)C3)c2)CC1 (centres undefined)	nt	nt	nt	nt	0.2	nt	nt
SMILES	Runt-SMMHC FRET	Runt-CBFb FRET	MEX-5 binding	RanGTP-Impb inh	KLK7 zymogen act	proKLK7 act conf	EDANS interfere
Nc1[nH]nc2nc(-c3ccccc3)[nH]c(=O)c12	2.1	0.1	0.1	1.9	-0.6	nt	nt
O=C(COc1ccc(Cl)cc1)Nc1ccc(C(=O)O)cc1NC(=O)COc1ccc(Cl)cc1	nt	nt	-1.4	nt	-0.1	nt	nt
Cc1oc2cc(O)ccc2c(=O)c1Oc1ccccc1	-3.0	-2.1	4.1	6.6	54.1*	73.8*	75.3*
O=C(O)c1cc(-c2ccc(Cl)s2)nc2ccccc12	0.6	2.3	-1.5	2.0	47.4*	36.3*	41.5*
COc1ccc(O)c(C(=O)CC(=O)c2ccncc2)c1	nt	nt	nt	nt	14.1*	282.2*	290.0*
CC[C@@H]1C(c2cccc(C)c2)=NN(c2ccccc2)[C@H]1C(=O)N1CCOC1=O	nt	nt	nt	nt	40.9*	55.5*	51.5*
Cc1cc(=O)oc2cc(NC(=O)c3ccccc3C(=O)O)ccc12	nt	nt	2.8	2.4	53.9*	14.1*	15.8*
